Results from ChEMBL document CHEMBL4513216, “Probing the Open Global Health Chemical Diversity Library for Multistage-Active Starting Points for Next-Generation Antimalarials” (ACS Infect Dis, 2020).

Experiment: Toxicity liver stage against HepG2, at 10uM
Format: cell-based
Set-up: test concentration 10 uM, cell line HepG2-A16-CD81EGFP
Details: human, HepG2-A16-CD81EGFP cells; read-out: INHIBITION
Outline: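 Uninfected HepG2-A16-CD81EGFP cells, 3 × 10^3 per well, 1536-well, plated on prespotted compound at 10 μM final, parasite-free screening media added to match infected plates; puromycin 10 μM positive, DMSO 0.5% negative; run in parallel with 48 h PbLuc assay at 37 °C, 5% CO2; viability by CellTiter-Glo luminescence, normalized to controls.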

| Compound | cytotoxicity at 10 µM |
| --- | --- |
| CCS(=O)(=O)N1CCC(c2nn(CCN(C)C)c3ncccc23)C1 (configuration not stated) | -4.88% |
| Cc1ccc2oc(SCC(=O)NC(C)(C)C)nc2n1 | -0.3% |
| Cc1nn(C)c(C)c1C1COCCN1c1ncnc2sccc12 (configuration not stated) | 2.84% |
| c1cnc(N2CCOCC3(CCCN(Cc4cccs4)C3)C2)nc1 (configuration not stated) | -68.3% |
| Cc1cccc(C2(O)CCN(C(=O)c3ccccn3)CC2)c1C | -0.823% |
| Cc1cnc(NC(=O)c2ccc(C3CCCN3CC(C)C)s2)s1 (configuration not stated) | 9.45% |
| CCOc1ccc(-c2ccc3c(c2)OCO3)cc1C(N)=O | 5.17% |
| Cn1cc(CNCCc2nccs2)c(-c2cccnc2)n1 | 1.83% |
| Cc1noc(C)c1CS(=O)(=O)CC(=O)NCCc1cccs1 | -1.6% |
| Nc1nccc(C2CCCN2CCc2ccccc2)n1 (configuration not stated) | 3.38% |
| COCC(=O)N1CCN(Cn2nc(C)c(Br)c2C)CC1 | 0.633% |
| CCCn1cc(C(=O)N2CCCC2(C)c2nc(C)cc(C)n2)cn1 (configuration not stated) | 4.28% |
| Fc1ccccc1-c1noc2c1CN(CCN1CCOCC1)CC2 | 0.0119% |
| O=C(c1cnn(-c2ccccc2)n1)N1CCCC(n2cccn2)C1 (configuration not stated) | 1.13% |
| N#Cc1cccc(OCc2ccoc2C(=O)N2CCCCC2)c1 | -6.57% |
| CCCc1nn(Cc2ccc(Br)s2)c(=O)o1 | 3.81% |
| CCC(O)CN1CCN(C(=O)c2cccc(CC#N)c2)CC1 (configuration not stated) | -11.6% |
| CC(NC(=O)NCCCn1ccnc1)c1ccc2c(c1)OCCCO2 (configuration not stated) | -15.1% |
| CNC(=O)CN(C)c1nc(-c2ccncc2)nc2c1CCN(C(C)=O)C2 | -5.13% |
| CN(C)CCNc1ncccc1CNC(=O)Nc1cc(F)cc(F)c1 | 2.62% |
| COc1cccc(C=CCCN2CCCN(C(C)=O)CC2)c1 | 6.67% |
| CCS(=O)(=O)NC[C@]12COC[C@H]1CN(Cc1sccc1C)C2 | -75.2% |
| COCCN(Cc1ccc(OC)nc1)Cc1cccs1 | -7.28% |

| Compound | cytotoxicity at 10 µM |
| --- | --- |
| CC(C)c1nccn1C1CCCN(C(=O)C2=NN(C)C(=O)CC2)C1 (configuration not stated) | -24.6% |
| CCOCC1CN(C(=O)Cc2ccsc2)Cc2ccnn2C1 (configuration not stated) | -71.4% |
| Cc1ncc(CC(=O)N2CCC3(CCC(=O)N(CCO)C3)CC2)c(=O)[nH]1 | -44.7% |
| CC(=O)N1CCN(c2cc(-n3cccc3)ncn2)CC1 | -2% |
| CS(=O)(=O)Cc1ccc(OCc2ccc(F)cc2)cc1 | 22.9% |
| Cc1cc(C)n(-c2cccc(NC(=O)N3CCC[C@@H]3CO)c2)n1 | 13.9% |
| Cc1nc(CN(C)C2CCN(Cc3cccc(F)c3)C2)no1 (configuration not stated) | -15% |
| CN(Cc1cnn(C)c1)C(=O)c1ccc(=O)n(C)n1 | -7.87% |
| CN(CC1(C)COC1)C(=O)c1cc(-c2ccnn2C)nc2ccccc12 | 6.57% |
| CNC(=O)c1ccc(C2CN(C(=O)COC)CCO2)nc1 (configuration not stated) | 3.25% |
| CNC(=O)C1(CCCc2cnccn2)CCN1Cc1ccc(C)cc1 (configuration not stated) | 0.615% |
| Cc1nnc(CN(C)CC(=O)NC(C)(C)c2ccc(F)cc2)n1C | -4.25% |
| Cc1nn2cc(CNc3nccc(CCC(F)(F)F)n3)nc2s1 | -8.27% |
| CC(C)[C@H](NC(=O)NC1CCS(=O)(=O)C1)C(=O)NCc1ccccc1Cl (some centres not stated) | 5.91% |
| CCn1cc(NC(=O)C(C)n2ncc(Cl)c2C)c(C(=O)NC)n1 (configuration not stated) | 9.51% |
| CN(C)C(=O)CN1CCC(c2cccc(Cc3ccc(F)cc3)n2)CC1 | -22.3% |
| Cc1cc2c(=O)n3c(nc2s1)CCN(C(=O)c1cnn(C)c1C)CC3 | 0.359% |
| CSc1nccc(N2CCN(C)C3(CCC(=O)N(CC4CC4)CC3)C2)n1 (configuration not stated) | 5.6% |
| COCC1CC2(CCN(S(=O)(=O)C3CC3)CC2)CN1c1ncccn1 (configuration not stated) | -2.01% |
| CCS(=O)(=O)N1CCC2(CC1)CN(CC1CCOC1)c1ccccc12 (configuration not stated) | -85.9% |
| CC(C)Cn1cncc1CNC1CCSC1 (configuration not stated) | -2.34% |
| O=C(NCCCc1nc(=O)[nH][nH]1)Nc1cccc(F)c1 | -51.1% |
| Cc1nc(COC(=O)c2cccc3c2OCCO3)cs1 | 1.4% |

| Compound | cytotoxicity at 10 µM |
| --- | --- |
| Cc1cc(S(C)(=O)=O)c(C)c(S(=O)(=O)N2CCN(C)CC2)c1 | 11.7% |
| O=C1CC[C@H]2[C@H](CCN2c2ncccn2)N1c1ccccc1 | 5.77% |
| CC(NC(=O)Cc1ccccc1F)C(=O)N1CCS(=O)(=O)CC1 (configuration not stated) | 8.68% |
| Cn1cccc1C(=O)COc1ccc(S(N)(=O)=O)cc1 | 12.4% |
| Cc1n[nH]c(=O)c2c(NC(=O)CN3CCC(C)CC3)oc(C)c12 | -1.5% |
| Cc1c(C(=O)N2CC(C)(C)C2(C)C)nnn1-c1cccc2cnccc12 | 9.68% |
| COCC(=O)N1CCC(c2nccnc2Oc2cccnc2C)CC1 | 6.79% |
| Cc1csc(CNc2cnn(C(C)C)c2)n1 | 9.45% |
| CCC[C@H]1CN(Cc2nccn2C)C[C@@H]1NC(=O)C1(COC)CCC1 | -3.7% |
| Cc1cc(C)c(CNC(=O)CCC2CCCO2)c(=O)[nH]1 (configuration not stated) | 5.1% |
| c1cnc(N2CCC3(CCCN(Cc4ccncc4)C3)CC2)nc1 | -91.6% |
| CSCc1ccc(N2CCC(C(O)Cc3ccccc3)CC2)nc1 (configuration not stated) | 2.45% |
| CC(=O)N1CCOCC2(CN(Cc3ccc(C)o3)CCO2)C1 (configuration not stated) | 6.41% |
| Cc1nnc(NC(=O)CN2CCOC(Cn3cccn3)C2)s1 (configuration not stated) | -7.44% |
| COCc1csc(NC(=O)NCc2ccsc2)n1 | 4.53% |
| CC(CNC(=O)Nc1ccc(N(C)C)nc1)Cn1cccn1 (configuration not stated) | 6.95% |
| c1cc(CNc2ncc(-c3cnccn3)c([C@@H]3CCCO3)n2)ccn1 | 8.99% |
| Clc1ccccc1C1CN(CCc2ccncc2)CCO1 (configuration not stated) | 3.61% |
| CN(C)C(=O)N1CCN(C(=O)c2ccn3cncc3c2)CC1 | -9.96% |
| O=C(c1cccnc1O)N1CCOC(c2ccc(Cl)cc2)C1 (configuration not stated) | 2.6% |
| COc1ccc(C2=CCN(C(=O)C3CCC3)CC2)cc1 | -13.1% |
| CN(Cc1nnc(C2CC2)n1C)C1CCN(Cc2nccn2C)C1 (configuration not stated) | -8.22% |
| Cc1cncc(C2CCCN(C(=O)c3cccn3C)C2)n1 (configuration not stated) | 2.14% |

| Compound | cytotoxicity at 10 µM |
| --- | --- |
| CN(C(=O)c1cccc(C(=O)NS(C)(=O)=O)c1)c1ccccc1 | -2.35% |
| Cc1occc1C(=O)N(CCN(C)C)Cc1ccccn1 | 7.65% |
| CC1CCN(C(=O)c2ccn(COc3ccccc3)n2)CC1 | -0.107% |
| CC(C)n1c2ccccc2c2c1cc(C(=O)N(C)C)n2C(=O)N(C)C | -95% |
| O=C(CC1CN(Cc2ccccc2)CCO1)NC1CCCC1 (configuration not stated) | -0.394% |
| CS(=O)(=O)NC[C@H]1OC[C@@H]2CCN(Cc3ccc(F)cc3)C[C@@H]21 | -2.26% |
| O=C(Cn1cc(-c2ccccc2)ncc1=O)Nc1nc(C2CC2)n[nH]1 | 6.2% |
| O=C(Nc1cnn(CC(F)F)c1)c1cccc(-n2cnnn2)c1 | 6.01% |
| COCc1nc(CN2CC(C)(c3ccccc3)CCC2=O)no1 (configuration not stated) | 4.85% |
| CCC(NC(=O)Nc1ccc(OC)c(C)c1)c1noc(C)n1 (configuration not stated) | -12% |
| Cc1cnc(CNC(=O)NC2CCCN(c3ccccc3F)C2)s1 (configuration not stated) | 16.4% |
| c1cncc(-c2noc(CNC3CCc4ncnn4C3)n2)c1 (configuration not stated) | -5.57% |
| O=C(C[C@@H]1COC[C@H]2CN(Cc3ccc(F)cc3)C[C@@H]12)N1CCCCO1 | -2.26% |
| CC(C)(NC(=O)c1ccc(-c2ccccc2F)s1)C(N)=O | 12.7% |
| CC1CCN(C(=O)c2cn(-c3ccc(C(F)(F)F)cn3)nn2)CC1 | -53.1% |
| O=C(NCCc1cccnc1)NC1CCOC2(CCCCC2)C1 (configuration not stated) | -16.3% |
| O=C(c1cc(Cl)c2c(c1)OCO2)N1CCCC(n2ccnc2)C1 (configuration not stated) | -6.93% |
| Cn1cc(S(=O)(=O)N2CCCC(Cn3cncn3)C2)cn1 (configuration not stated) | 2% |
| O=C(C(C1CC1)C1CC1)N1CCC(n2ccnn2)CC1 | -45.7% |
| CNc1cncc(C2CCN(C(=O)c3coc(C)n3)CC2)n1 | 0.109% |
| Cc1nn(C)c2c(NCCn3cccn3)ncnc12 | -1.26% |
| CNC(=O)CN1C(=O)CCC12CCCN(Cc1ccccc1F)C2 (configuration not stated) | 4.76% |
| COc1ccccc1CN1CC(OC)CN(C(=O)OCC(C)C)CC1=O (configuration not stated) | -12% |

| Compound | cytotoxicity at 10 µM |
| --- | --- |
| Cc1ncsc1CN1CC[C@H]2OCC[C@@]2(C(=O)NC2CC2)C1 | 2.75% |
| CCc1cnc(N2CCC3(CCN(CC)C3=O)CC2)nc1 | 1.61% |
| O=C(NCc1ccccn1)c1cncc(C2CCCN2)n1 (configuration not stated) | 3.6% |
| Cc1cc(NC(=O)CN(C)C2CCCN(c3cccnn3)C2)on1 (configuration not stated) | -5.93% |
| CN(C)CC(=O)N1CCC2(CC(=O)N(c3cccc(C#N)c3)C2)C1 (configuration not stated) | 3.37% |
| COc1ccncc1NC(=O)C1(c2ccc(F)cc2)CCC1 | 1.52% |
| CN1CCN(C(=O)c2ccccc2)CC(Cc2cc(N(C)C)ncn2)C1 (configuration not stated) | 2% |
| COc1c(C)cnc(CN2CCCC2c2noc(C)n2)c1C (configuration not stated) | -3.75% |
| Cc1csc(C(C)(C)NCC(=O)N2CCCC(C(F)(F)F)C2)n1 (configuration not stated) | 6.32% |
| NC(=O)C(CNC(=O)Cc1ccsc1)Cc1ccc(F)cc1 (configuration not stated) | 9.21% |
| COCCn1cnc2ccc(NC(=O)c3ccccn3)cc2c1=O | -6.81% |
| Cn1cc(N2CC3(CCN(CC4CCOCC4)CC3)OCC2=O)cn1 | -9.29% |
| CC(C)c1noc(CCCC(=O)Nc2cccc(F)c2)n1 | 7.01% |
| COCC(=O)N1CCC2(CCCN(Cc3cc(OC)ccc3F)C2)C1 (configuration not stated) | -1.62% |
| COCC(NC(=O)c1cc(C)n(C)n1)c1cccc(C(F)(F)F)c1 (configuration not stated) | 9.43% |
| CNC(=O)NC(=O)CN1CCc2c(Br)ccc(F)c2C1 | -9.3% |
| O=C(NCC1CCS(=O)(=O)C1)N(Cc1ccccn1)C1CC1 (configuration not stated) | -129% |
| Cn1nnc2c1CCN(C(=O)C1CCC1)C2COCCN1CCCC1 (configuration not stated) | 11% |
| COc1ccc(C(=O)n2nc(C)c(C)c2C)cc1 | 6.06% |
| CCNc1cc2c(nn1)CCN(C(=O)c1c(C)noc1C)C2 | -5.76% |
